From ChEMBL document CHEMBL3616437, “Thiazole compounds with activity against Cryptococcus gattii and Cryptococcus neoformans in vitro” (Eur J Med Chem, 2015)
Converted amounts (≈) assume the structure as drawn.

Experiments:
Cryptococcus neoformans = assay: Antifungal activity against Cryptococcus neoformans ATCC 24067 after 48 to 72 hrs by broth microdilution method; format: functional
In short: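 CLSI M27-A3 broth microdilution. Isolates subcultured twice on SDA, 48 h at 35°C. Saline suspension adjusted to 70% transmittance at 530 nm, then diluted to 1-5 x10^3 cells/mL in RPMI with L-glutamine, 0.165 M MOPS, pH 7.0. Compounds in DMSO, tested at […]. 35°C for 48-72 h. MIC read visually as the lowest concentration giving an optically clear well.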

Vero = assay: Cytotoxicity against African green monkey Vero cells assessed as cell viability measured after 48 hrs by MTT assay; format: cell-based; conditions: Chlorocebus sabaeus
In short: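 VERO cells in D-MEM with 5% FBS, used up to 20 passages. Seeded 1 x 10^4 cells/well, pre-incubated 24 h at 37°C. Exposed 48 h at 37°C, 5% CO2, to eight nonserial dilutions from 100 to 0.0128 µM, with 0.5% DMSO control. MTT reduction read-out, corrected for background and blank. IC50 reported as median with 95% CI. Triplicate, two independent experiments.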

[1] = Cytotoxicity against C57BL/6 mouse peritoneal macrophages assessed as cell viability measured after 48 hrs by MTT assay; format: cell-based; conditions: C57BL/6, Peritoneal macrophage cell
In short: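 Thioglycollate-elicited peritoneal macrophages from male C57BL/6 mice, 6–8 weeks old, in RPMI with 10% FBS. Seeded 1 x 10^5 cells/well, pre-incubated 24 h at 37°C. Exposed 48 h at 37°C, 5% CO2, to eight nonserial dilutions from 100 to 0.0128 µM, with 0.5% DMSO control. MTT read-out, % inhibition versus DMSO control. IC50 reported as median with 95% CI. Triplicate, two independent experiments.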

[2] = Selectivity index, ratio of IC50 for African green monkey Vero cells to MIC for Cryptococcus neoformans ATCC 24067; format: toxicity, cell-based
[3] = Selectivity index, ratio of IC50 for C57BL/6 mouse peritoneal macrophages to MIC for Cryptococcus neoformans ATCC 24067
In short: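 SI = IC50/MIC. Thioglycollate-elicited peritoneal macrophages from C57BL/6 mice are seeded at 1 x 10^5/well. They are exposed for 48 h at 37°C to eight concentrations from 100 to 0.0128 µM. Viability read by MTT versus 0.5% DMSO control, triplicate in two experiments.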

CN(C)c1ccc(/C=N/Nc2nc(-c3ccccc3)cs2)cc1 showed an MIC (Cryptococcus neoformans) greater than 250 µM.
With COc1ccc(/C=N/Nc2nc(-c3ccc(Cl)cc3)cs2)cc1OC the MIC (Cryptococcus neoformans) was 15.6 µM (≈ 5.83 µg/mL), the IC50 (Vero) was greater than 100 µM and the IC50 [1] was greater than 100 µM. The selectivity ratio [2] was 6.41 and the Ratio [3] was 6.41.
Molecule COc1ccc(-c2csc(N/N=C/c3ccc(C)cc3)n2)cc1 has an MIC (Cryptococcus neoformans) greater than 250 µM.
Work on COc1ccc(-c2csc(N/N=C/c3ccncc3)n2)cc1 yielded an MIC (Cryptococcus neoformans) greater than 250 µM.
In the case of COc1ccc(-c2csc(N/N=C/c3ccccc3)n2)cc1, the MIC (Cryptococcus neoformans) is reported as greater than 250 µM.
Molecule Clc1ccc(-c2csc(N/N=C3\CCCC\C3=C/c3ccccc3)n2)cc1 has an MIC (Cryptococcus neoformans) of 7.8 µM (≈ 3.07 µg/mL), an IC50 (Vero) greater than 100 µM and an IC50 [1] greater than 100 µM. The selectivity ratio [2] was 12.8 and the Ratio [3] was 12.8.
COc1ccc(-c2csc(N/N=C3\CCCC\C3=C/c3ccccc3)n2)cc1 showed an MIC (Cryptococcus neoformans) of 7.8 µM (≈ 3.04 µg/mL), an IC50 (Vero) greater than 100 µM and an IC50 [1] greater than 100 µM. The selectivity ratio [2] was 12.8 and the Ratio [3] was 12.8.
In the case of C(=C1/CCCC/C1=N\Nc1nc(-c2ccccc2)cs1)/c1ccccc1, the MIC (Cryptococcus neoformans) is reported as 15.6 µM (≈ 5.61 µg/mL), the IC50 (Vero) is reported as greater than 100 µM and the IC50 [1] is reported as greater than 100 µM. The selectivity ratio [2] was 6.41 and the Ratio [3] was 6.41.
Work on COc1ccc(-c2csc(N/N=C/c3ccc(N(C)C)cc3)n2)cc1 yielded an MIC (Cryptococcus neoformans) greater than 250 µM.
